According to ChEMBL document CHEMBL4330056, “Synthesis and Cytotoxic and Antiviral Profiling of Pyrrolo- and Furo-Fused 7-Deazapurine Ribonucleosides” (J Med Chem, 2018):
Calls of active or inactive are those of the source. The rule behind the calls is not given here.

Columns and labels:
Adenosine kinase [1] = target: T1, Adenosine kinase (Homo sapiens, UniProt P55263); assay: Inhibition of recombinant human ADK using [3H]-adenosine as substrate after 20 mins by TLC scanner-based analysis relative to control
Procedure, shortened: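 ADK inhibition: 50 μM adenosine substrate with 10 μM test compound and 97 ng enzyme, 20 min at 37 °C.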

U2OS = assay: Antiproliferative activity against human U2OS cells after 3 days by MTS assay; format: functional, cell-based; details: 72 h
HeLa S3 = assay: Antiproliferative activity against human HeLaS3 cells after 72 hrs by XTT assay; format: functional, cell-based; details: HeLa S3, 72 h
Human orthopneumovirus = assay: Antiviral activity against Human respiratory syncytial virus A2 infected in Hep2 cells assessed as reduction in virus-induced cytopathic effect incubated for 4 days by CellTiter-Glo viability reagent based assay; format: functional, organism-based
HL-60 = assay: Antiproliferative activity against human HL60 cells after 72 hrs by XTT assay; format: functional, cell-based; details: HL-60, 72 h
Hepatitis C virus [2] = assay: Antiviral activity against Hepatitis C virus genotype 2a infected in human Huh-luc replicon cells after 3 days by luciferase assay; format: functional, organism-based, Hepacivirus hominis; details: subtype 2a, 72 h
dengue virus type 2 = assay: Antiviral activity against Dengue virus 2 Thailand/16681/84 infected in African green monkey Vero cells assessed as inhibition of virus replication incubated for 3 days by fluorescence microscopy; format: functional, organism-based
Influenza A virus = assay: Antiviral activity against Influenza A virus (A/Mexico/4108/2009(H1N1)) infected in MDCK cells assessed as inhibited virus-induced cytopathic effect incubated for 2 days by XTT assay; format: functional, organism-based
HCT-116 [3] = assay: Antiproliferative activity against human HCT116 cells after 3 days by MTS assay; format: functional, cell-based; details: HCT-116, 72 h
Adenosine kinase [4] = target: T1, Adenosine kinase; assay: Substrate activity at recombinant human ADK assessed as compound phosphorylation at 50 uM after 20 mins in presence of [3H]-adenosine by UPLC; format: ADME
[5] = Cytotoxicity against human Hep2 cells assessed as reduction in cell viability after 3 days by CellTiter-Glo assay; format: cell-based; details: HEp-2 cells
BJ = assay: Antiproliferative activity against human BJ cells after 3 days by MTS assay; details: 72 h
MRC5 = assay: Antiproliferative activity against human MRC5 cells after 3 days by MTS assay; details: MRC5, 72 h
A549 = assay: Antiproliferative activity against human A549 cells after 3 days by MTS assay; format: functional, cell-based; details: A549, 72 h
Hepatitis C virus [6] = assay: Antiviral activity against Hepatitis C virus genotype 1b infected in human Huh-luc replicon cells after 3 days by luciferase assay; format: functional, organism-based, Hepacivirus hominis; details: subtype 1b, 72 h
Human alphaherpesvirus 1 = assay: Antiviral activity against human herpesvirus 1 HF infected in African green monkey Vero cells assessed as inhibited virus-induced cytopathic effect incubated for 3 days by XTT assay; format: functional, organism-based
CCRF-CEM = assay: Antiproliferative activity against human CCRF-CEM cells after 3 days by MTS assay; format: functional, cell-based; details: 72 h
[7] = Antiproliferative activity against human CEM-DNR-bulk cells after 3 days by MTS assay; details: 72 h
K562 = assay: Antiproliferative activity against human K562 cells after 3 days by MTS assay; format: functional, cell-based; details: K562, 72 h
HCT-116 [8] = assay: Antiproliferative activity against p53 gene knocked out human HCT116 cells after 3 days by MTS assay; format: functional, cell-based; details: HCT-116, 72 h
[9] = Antiproliferative activity against human K562-TAX cells after 3 days by MTS assay; format: functional, cell-based; details: 72 h
HepG2 = assay: Antiproliferative activity against human HepG2 cells after 72 hrs by XTT assay; format: functional, cell-based; details: HepG2, 72 h
Coxsackievirus B3 = assay: Antiviral activity against Human coxsackie B3 Nancy infected in human HeLa cells assessed as inhibited virus-induced cytopathic effect incubated for 2 days by XTT assay; format: functional, organism-based

T1 sequence (P55263 whole entry): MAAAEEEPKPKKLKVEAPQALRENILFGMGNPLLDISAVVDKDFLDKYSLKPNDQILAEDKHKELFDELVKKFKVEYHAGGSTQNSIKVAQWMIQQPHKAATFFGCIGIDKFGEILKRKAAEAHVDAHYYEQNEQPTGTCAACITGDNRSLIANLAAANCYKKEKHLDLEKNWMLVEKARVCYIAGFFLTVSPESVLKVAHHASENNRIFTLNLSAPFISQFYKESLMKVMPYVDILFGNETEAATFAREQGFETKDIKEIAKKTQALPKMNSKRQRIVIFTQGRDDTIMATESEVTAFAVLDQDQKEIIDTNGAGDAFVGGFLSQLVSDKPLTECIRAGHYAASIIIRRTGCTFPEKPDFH

| SMILES | IC50 (Adenosine kinase [1]) [µM] | IC50 (U2OS) [µM] | IC50 (HeLa S3) [µM] | Activity (Human orthopneumovirus) | IC50 (HL-60) [µM] | EC50 (Hepatitis C virus [2]) [µM] | Activity (dengue virus type 2) | Activity (Influenza A virus) | IC50 (HCT-116 [3]) [µM] | Activity (Adenosine kinase [4]) [%] | CC50 at 72 h [5] [µM] | IC50 (BJ) [µM] | IC50 (MRC5) [µM] | IC50 (A549) [µM] | EC50 (Hepatitis C virus [6]) [µM] | Activity (Human alphaherpesvirus 1) | IC50 (CCRF-CEM) [µM] | IC50 [7] [µM] | IC50 (K562) [µM] | IC50 (HCT-116 [8]) [µM] | further results |
| --- | --- | --- | --- | --- | --- | --- | --- | --- | --- | --- | --- | --- | --- | --- | --- | --- | --- | --- | --- | --- | --- |
| OC[C@H]1O[C@@H](n2c3ccoc3c3c(-c4cc5ccccc5o4)ncnc32)[C@H](O)[C@@H]1O | 0.336 | 37.8 | > 50 | inactive | > 50 | > 44.4 | inactive | inactive | 48.8 | 58 | > 44.4 | > 50 | > 50 | 49.3 | 5.34 | inactive | 14.1 | 37.1 | 39.6 | 46.5 | IC50 [9]: 24.3 µM; IC50 (HepG2): 2.83 µM; Activity (Coxsackievirus B3): inactive |
| Cn1ccc2c1c1c(-c3ccco3)ncnc1n2[C@@H]1O[C@H](CO)[C@@H](O)[C@H]1O | 7.12 | 7.37 | > 50 | inactive | > 50 | > 44.4 | inactive | inactive | > 50 | 11 | > 44.4 | > 50 | > 50 | > 50 | 0.22 | inactive | > 50 | > 50 | > 50 | > 50 | IC50 [9]: > 50 µM; IC50 (HepG2): > 50 µM; Activity (Coxsackievirus B3): inactive |
| Nc1ncnc2c1ncn2[C@@H]1O[C@H](CO)[C@@H](O)[C@H]1O [ADENOSINE] | – | – | – | – | – | – | – | – | – | 73 | – | – | – | – | – | – | – | – | – | – | – |
| Cn1ccc2c3c(N)ncnc3n([C@@H]3O[C@H](CO)[C@@H](O)[C@H]3O)c21 | > 10 | > 50 | > 50 | inactive | > 50 | 33.9 | inactive | inactive | > 50 | 0 | 34.6 to 44.4 | > 50 | > 50 | > 50 | 27.3 | inactive | > 50 | > 50 | > 50 | > 50 | IC50 [9]: > 50 µM; IC50 (HepG2): > 50 µM; Activity (Coxsackievirus B3): inactive |
| Cn1ccc2c3c(Cl)ncnc3n([C@@H]3O[C@H](CO)[C@@H](O)[C@H]3O)c21 | > 10 | > 50 | > 50 | inactive | > 50 | > 44.4 | inactive | inactive | > 50 | 0 | > 44.4 | > 50 | > 50 | > 50 | 36.4 | inactive | > 50 | > 50 | > 50 | > 50 | IC50 [9]: > 50 µM; IC50 (HepG2): > 50 µM; Activity (Coxsackievirus B3): inactive |
| Cc1ncnc2c1c1ccn(C)c1n2[C@@H]1O[C@H](CO)[C@@H](O)[C@H]1O | > 10 | > 50 | > 50 | inactive | > 50 | > 44.4 | inactive | inactive | > 50 | 0 | > 44.4 | > 50 | > 50 | > 50 | > 44.4 | inactive | > 50 | > 50 | > 50 | > 50 | IC50 [9]: > 50 µM; IC50 (HepG2): > 50 µM; Activity (Coxsackievirus B3): inactive |
| Cn1ccc2c1c1c(N)ncnc1n2[C@@H]1O[C@H](CO)[C@@H](O)[C@H]1O | > 10 | 50 | > 50 | inactive | 2.29 | 0.22 | inactive | inactive | > 50 | 68 | 40.9 to 44.4 | > 50 | > 50 | > 50 | 0.46 | inactive | 50 | > 50 | > 50 | > 50 | IC50 [9]: > 50 µM; IC50 (HepG2): > 50 µM; Activity (Coxsackievirus B3): inactive |
| OC[C@H]1O[C@@H](n2c3ccoc3c3c(-c4ccoc4)ncnc32)[C@H](O)[C@@H]1O | > 10 | 0.64 | 13.1 | inactive | 1.92 | > 44.4 | inactive | inactive | 12.1 | 38 | > 44.4 | 0.52 | > 50 | > 50 | 0.78 | inactive | 0.21 | > 50 | 0.42 | 10.7 | IC50 [9]: 9.78 µM; IC50 (HepG2): 6.71 µM; Activity (Coxsackievirus B3): inactive |
| Cn1ccc2c3c(-c4cc5ccccc5o4)ncnc3n([C@@H]3O[C@H](CO)[C@@H](O)[C@H]3O)c21 | 0.47 | 28.9 | > 50 | inactive | > 50 | 15.5 | inactive | inactive | 36.5 | 0 | 27.5 to 29.1 | 44.7 | 45.2 | 35.4 | 7.83 | inactive | 9.48 | 30.6 | 22.1 | 36.4 | IC50 [9]: 23 µM; IC50 (HepG2): > 50 µM; Activity (Coxsackievirus B3): inactive |
| CN(C)c1ncnc2c1c1occc1n2[C@@H]1O[C@H](CO)[C@@H](O)[C@H]1O | > 10 | > 50 | > 50 | inactive | > 50 | > 44.4 | inactive | inactive | > 50 | 7 | > 44.4 | > 50 | > 50 | > 50 | > 44.4 | inactive | > 50 | > 50 | > 50 | > 50 | IC50 [9]: > 50 µM; IC50 (HepG2): > 50 µM; Activity (Coxsackievirus B3): inactive |
| Cn1ccc2c1c1c(-c3cc4ccccc4o3)ncnc1n2[C@@H]1O[C@H](CO)[C@@H](O)[C@H]1O | 0.3 | 43.9 | > 50 | inactive | > 50 | 32.5 | inactive | inactive | 46.2 | 0 | 26.9 to 44.4 | > 50 | > 50 | > 50 | 1.6 | inactive | 16.5 | 29.8 | > 50 | 47.5 | IC50 [9]: 29.3 µM; IC50 (HepG2): > 50 µM; Activity (Coxsackievirus B3): inactive |
| CSc1ncnc2c1c1ccn(C)c1n2[C@@H]1O[C@H](CO)[C@@H](O)[C@H]1O | > 10 | 27.4 | > 50 | inactive | > 50 | 17 | inactive | inactive | 35.9 | 0 | 36.8 to 44 | > 50 | > 50 | > 50 | 5.98 | inactive | 25.5 | 28.2 | 18 | > 50 | IC50 [9]: 30 µM; IC50 (HepG2): > 50 µM; Activity (Coxsackievirus B3): inactive |
| CC(C)C(=O)OC[C@H]1O[C@@H](n2ccc(N)nc2=O)[C@](C)(F)[C@@H]1OC(=O)C(C)C [MERICITABINE] | – | – | – | – | – | – | – | – | – | – | > 44.4 | – | – | – | – | – | – | – | – | – | – |
